# In ChEMBL document CHEMBL1158342, “Synthesis and biological activity evaluation of 1H-benzimidazoles via mammalian DNA topoisomerase I and cytostaticity assays” (Eur J Med Chem, 2009):
# pIC50: −log10 of the molar value. Activity calls are given as the source filed them. No cut-off for these calls is given here.
# Tests used:
# Bos taurus [1] = species: Bos taurus; test: Inhibition of calf thymus DNA topoisomerase 1-mediated relaxation of supercoiled pBR322 plasmid DNA at 1 ug/ml by agarose gel electrophoresis
# How it was run: (§1)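 Reaction contained 1 unit calf thymus topo I and supercoiled pBR322 in 35 mM Tris-HCl pH 8.0, 72 mM KCl, 5 mM MgCl2, 5 mM DTT, 5 mM spermidine and 0.1% BSA, with or without compound, at 37 °C. Products were run on 1% agarose in TBE at 5 V/cm, stained with ethidium bromide and photographed under UV. Supercoiled and relaxed bands were quantified from gel images.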
# Bos taurus [2] = species: Bos taurus; test: Inhibition of calf thymus DNA topoisomerase 1-mediated relaxation of supercoiled pBR322 plasmid DNA by agarose gel electrophoresis; how it was run: as §1
# A-431 = test: Cytotoxicity against human A431 cells after 72 hrs by MTT assay; assay type: functional, cell-based; conditions: A-431, 72 h
# How it was run: (§2)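 Cells seeded at 5000/well and left to attach overnight, then given fresh medium containing compound over […] and incubated 72 h. Viability read by MTT: 4 h contact, crystals dissolved in DMSO over 60 min of shaking, absorbance at 545 nm. Untreated wells served as controls; DMSO at most 0.3%. Two plates with at least five parallel wells each; IC50 from fitted dose–response curves.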
# HeLa = test: Cytotoxicity against human HeLa cells after 72 hrs by MTT assay; assay type: functional, cell-based; how it was run: as §2
# MCF7 = test: Cytotoxicity against human MCF7 cells after 72 hrs by MTT assay; assay type: functional, cell-based; conditions: MCF7, 72 h; how it was run: as §2
Structure (SMILES),inhibition (Bos taurus [1]),inhibition (Bos taurus [2]),pIC50 (A-431),pIC50 (HeLa),pIC50 (MCF7)
Clc1ccc2[nH]c(-c3ccccc3OCCN3CCCC3)nc2c1,inactive,Dose-dependent effect,,,
COc1cccc2c1C(=O)c1c(O)c3c(c(O)c1C2=O)C[C@@](O)(C(=O)CO)C[C@@H]3O[C@H]1C[C@H](N)[C@H](O)[C@H](C)O1 [DOXORUBICIN],,,6.72,6.80,6.51
CCN(CC)CCOc1ccccc1-c1nc2cc(Cl)ccc2[nH]1,inactive,Dose-dependent effect,,,
Clc1ccc2[nH]c(-c3ccccc3OCCN3CCCCC3)nc2c1,inactive,Dose-dependent effect,,,
Oc1ccccc1-c1nc2cc(Cl)ccc2[nH]1,99%,Dose-dependent effect,5.21,5.22,5.16
Oc1ccccc1-c1nc2ccccc2[nH]1,95.4%,Dose-dependent effect,< 4.52,4.58,4.80

# More lines, main results first:
inhibition (Bos taurus [1]),inhibition (Bos taurus [2]),Structure (SMILES),pIC50 (A-431),pIC50 (HeLa),pIC50 (MCF7)
90.2%,Dose-dependent effect,c1ccc(-c2nc3ccccc3[nH]2)c(OCCN2CCCC2)c1,< 4.52,4.70,< 4.52
inactive,Dose-dependent effect,c1ccc(-c2nc3ccccc3[nH]2)c(OCCN2CCOCC2)c1,,,
inactive,Dose-dependent effect,c1ccc(-c2nc3ccccc3[nH]2)c(OCCN2CCCCC2)c1,,,
inactive,Dose-dependent effect,Clc1ccc2[nH]c(-c3ccccc3OCCN3CCOCC3)nc2c1,,,
